Results from ChEMBL document CHEMBL2040734, “Benzothiazoles: search for anticancer agents” (2012).

Tests used:
Format in all cases: functional
RPMI-8226 = test: Cytotoxicity against human RPMI8226 cells assessed as cell growth at 0.1 uM after 48 hrs by sulforhodamine B assay; conditions: RPMI-8226, 48 h, read-out: Activity
NCI-H322M = test: Cytotoxicity against human NCI-H322M cells assessed as cell growth at 0.1 uM after 48 hrs by sulforhodamine B assay; conditions: read-out: Activity
OVCAR-8 = test: Cytotoxicity against human OVCAR8 cells assessed as cell growth at 0.1 uM after 48 hrs by sulforhodamine B assay; conditions: OVCAR-8, 48 h, read-out: Activity
LOX IMVI [1] = test: Cytotoxicity against human LOXIMVI cells assessed as cell growth at 100 uM after 48 hrs by sulforhodamine B assay; conditions: read-out: Activity
COLO 205 = test: Cytotoxicity against human COLO205 cells assessed as cell growth at 1 uM after 48 hrs by sulforhodamine B assay; conditions: COLO 205, 48 h, read-out: Activity
Outline: (§1)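 NCI-60 five-dose screen. Cells were grown in RPMI 1640 with 5% FBS and 2 mM L-glutamine and preincubated 24 h. Compound (DMSO stock) was tested at 0.01, 0.1, 1, 10 and 100 µM for 48 h at 37 °C. Cells were fixed in situ with cold TCA (final 10%) and stained with 0.4% SRB. A515 was read, and percent growth was calculated against time-zero and control plates.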

HT-29 = test: Cytotoxicity against human HT-29 cells assessed as cell growth at 1 uM after 48 hrs by sulforhodamine B assay; conditions: HT-29, 48 h, read-out: Activity
Outline: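 Five-dose NCI panel run at 0.01, 0.1, 1, 10 and 100 µM. Cells were in RPMI 1640 with 5% FBS and 2 mM L-glutamine, seeded at 5000–40,000 cells/well and pre-incubated 24 h. Drug was diluted from a DMSO stock into medium with 50 µg/ml gentamicin. Exposure was 48 h at 37 °C, 5% CO2. Cells were fixed with cold TCA and stained with 0.4% SRB, read at 515 nm. Percent growth came from time-zero, control and test absorbances.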

NCI/ADR-RES = test: Cytotoxicity against human NCI/ADR-RES cells assessed as cell growth at 1 uM after 48 hrs by sulforhodamine B assay; conditions: read-out: Activity
786-0 = test: Cytotoxicity against human 786-0 cells assessed as cell growth at 1 uM after 48 hrs by sulforhodamine B assay; conditions: 786-0, 48 h, read-out: Activity; outline: as §1
SK-MEL-28 = test: Cytotoxicity against human SK-MEL-28 cells assessed as cell growth at 10 uM after 48 hrs by sulforhodamine B assay; conditions: SK-MEL-28, 48 h, read-out: Activity
UACC-62 [2] = test: Cytotoxicity against human UACC62 cells assessed as cell growth at 10 uM after 48 hrs by sulforhodamine B assay; conditions: UACC-62, 48 h, read-out: Activity
SN12C = test: Cytotoxicity against human SN12C cells assessed as cell growth at 10 uM after 48 hrs by sulforhodamine B assay; conditions: read-out: Activity
A549 = test: Cytotoxicity against human A549 cells assessed as cell growth at 100 uM after 48 hrs by sulforhodamine B assay; conditions: A549, 48 h, read-out: Activity; outline: as §1
SNB-75 = test: Cytotoxicity against human SNB75 cells assessed as cell growth at 10 '-5 M after 48 hrs by sulforhodamine B assay; conditions: SNB-75, 48 h, read-out: Activity
M14 = test: Cytotoxicity against human M14 cells assessed as cell growth at 10 '-5 M after 48 hrs by sulforhodamine B assay; conditions: M14, 48 h, read-out: Activity
SK-MEL-2 = test: Cytotoxicity against human SK-MEL-2 cells assessed as cell growth at 10 '-5 M after 48 hrs by sulforhodamine B assay; conditions: SK-MEL-2, 48 h, read-out: Activity
MCF7 = test: Cytotoxicity against human MCF7 cells assessed as cell growth at 10 '-5 M after 48 hrs by sulforhodamine B assay; conditions: MCF7, 48 h, read-out: Activity
HL-60(TB) = test: Growth inhibition of human HL-60(TB) cells after 48 hrs by sulforhodamine B assay; conditions: HL-60, 48 h; for CC50: read-out: LC50 (the source's name)
Outline: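 HL-60(TB) suspension cells in RPMI 1640 with 5% FBS and 2 mM L-glutamine were treated for 48 h at five concentrations (0.01–100 µM). Settled cells were fixed with 16% TCA (final), SRB-stained and read at 515 nm. GI50 was the concentration giving (Ti−Tz)/(C−Tz)×100 = 50 from log concentration–growth curves, expressed as ">" if not reached at the top concentration.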

HCT-116 = test: Growth inhibition of human HCT116 cells after 48 hrs by sulforhodamine B assay; conditions: HCT-116, 48 h; for CC50: read-out: LC50 (the source's name)
Outline: (§2)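 Adherent NCI-60 lines were grown in RPMI 1640 with 5% FBS and 2 mM L-glutamine, plated at 5000–40,000 cells/well and preincubated 24 h. They were then exposed to five concentrations (0.01–100 µM, from a DMSO stock) for 48 h at 37 °C, 5% CO2. Cells were fixed with cold TCA (10% final, 60 min, 4 °C) and stained with 0.4% SRB. Dye was solubilized in 10 mM Tris base and A515 read. GI50 was derived from time-zero, control and treated absorbances.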

LOX IMVI [3] = test: Growth inhibition of human LOXIMVI cells after 48 hrs by sulforhodamine B assay; outline: as §2
Malme-3M = test: Growth inhibition of human MALME-3M cells after 48 hrs by sulforhodamine B assay; conditions: for CC50: read-out: LC50 (the source's name); outline: as §2
MDA-MB-435 = test: Growth inhibition of human MDA-MB-435 cells after 48 hrs by sulforhodamine B assay; conditions: MDA-MB-435, 48 h; for CC50: read-out: LC50 (the source's name); outline: as §2
UACC-62 [4] = test: Growth inhibition of human UACC62 cells after 48 hrs by sulforhodamine B assay; conditions: UACC-62, 48 h; for CC50: read-out: LC50 (the source's name); outline: as §2
ACHN = test: Growth inhibition of human ACHN cells after 48 hrs by sulforhodamine B assay; conditions: for CC50: read-out: LC50 (the source's name)
Outline: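 Cells were in RPMI 1640 with 5% FBS and pre-incubated 24 h. Read-out was TCA fixation, SRB staining and absorbance at 515 nm. GI50 was the concentration where [(Ti−Tz)/(C−Tz)]×100 = 50, taken from log concentration vs % growth curves. It is given as ">" the top concentration when not reached.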

MDA-MB-231 = test: Growth inhibition of human MDA-MB-231 cells after 48 hrs by sulforhodamine B assay; conditions: MDA-MB-231, 48 h; outline: as §2
[5] = Growth inhibition of human Hs 578T cells after 48 hrs by sulforhodamine B assay; conditions: for CC50: read-out: LC50 (the source's name); outline: as §2
MOLT-4 = test: Cytotoxicity against human MOLT4 cells assessed as cell growth at 0.01 uM after 48 hrs by sulforhodamine B assay; conditions: MOLT-4, 48 h, read-out: Activity

Compound: Cc1ccc2nc(Nc3c(C)cccc3C)sc2c1
- growth at 0.1 µM (RPMI-8226): 100%
- growth at 0.1 µM (NCI-H322M): 105%
- growth at 0.1 µM (OVCAR-8): 105%
- growth at 100 µM (LOX IMVI [1]): 57%
- growth at 1 µM (COLO 205): 82%
- growth at 1 µM (HT-29): 39%
- growth at 1 µM (NCI/ADR-RES): 40%
- growth at 1 µM (786-0): 81%
- growth at 10 µM (SK-MEL-28): 45%
- growth at 10 µM (UACC-62 [2]): 23%
- growth at 10 µM (SN12C): 36%
- growth at 100 µM (A549): 69%
- growth at 10 µM (SNB-75): -15.5%
- growth at 10 µM (M14): 26.2%
- growth at 10 µM (SK-MEL-2): 34.6%
- growth at 10 µM (MCF7): 19.8%
- TGI (HL-60(TB)): > 100000 nM
- CC50 (HL-60(TB)): > 100000 nM
- GI50 (HCT-116): 2300 nM
- TGI (HCT-116): > 100000 nM
- CC50 (HCT-116): > 100000 nM
- LC50 (LOX IMVI [3]): > 100000 nM
- TGI (LOX IMVI [3]): > 100000 nM
- TGI (Malme-3M): > 100000 nM
- CC50 (Malme-3M): > 100000 nM
- GI50 (MDA-MB-435): 242 nM
- TGI (MDA-MB-435): 822 nM
- CC50 (MDA-MB-435): > 100000 nM
- GI50 (UACC-62 [4]): 1150 nM
- TGI (UACC-62 [4]): > 100000 nM
- CC50 (UACC-62 [4]): > 100000 nM
- GI50 (ACHN): 76600 nM
- TGI (ACHN): > 100000 nM
- CC50 (ACHN): > 100000 nM
- GI50 (MDA-MB-231): 528 nM
- LC50 (concentration killing 50% of cells) (MDA-MB-231): > 100000 nM
- TGI (MDA-MB-231): 59800 nM
- GI50 [5]: 3840 nM
- TGI [5]: > 100000 nM
- CC50 [5]: > 100000 nM
- growth at 0.01 µM (MOLT-4): 104%

Compound: Clc1cccc(Cl)c1Nc1nc2cccc(Cl)c2s1
- growth at 0.1 µM (RPMI-8226): 97%
- growth at 0.1 µM (NCI-H322M): 102%
- growth at 0.1 µM (OVCAR-8): 101%
- growth at 100 µM (LOX IMVI [1]): -21%
- growth at 1 µM (COLO 205): 74%
- growth at 1 µM (HT-29): 65%
- growth at 1 µM (NCI/ADR-RES): 36%
- growth at 1 µM (786-0): 52%
- growth at 10 µM (SK-MEL-28): -86%
- growth at 10 µM (UACC-62 [2]): -85%
- growth at 10 µM (SN12C): -94%
- growth at 100 µM (A549): -55%
- growth at 10 µM (SNB-75): -26.9%
- growth at 10 µM (M14): -61.3%
- growth at 10 µM (SK-MEL-2): -52.7%
- growth at 10 µM (MCF7): -14.7%
- GI50 (HL-60(TB)): 1320 nM
- TGI (HL-60(TB)): 3750 nM
- CC50 (HL-60(TB)): 20600 nM
- GI50 (HCT-116): 1010 nM
- TGI (HCT-116): 2190 nM
- CC50 (HCT-116): 4750 nM
- GI50 (LOX IMVI [3]): 1090 nM
- TGI (LOX IMVI [3]): 2510 nM
- GI50 (Malme-3M): 1030 nM
- TGI (Malme-3M): 2400 nM
- CC50 (Malme-3M): 5600 nM
- GI50 (MDA-MB-435): 813 nM
- TGI (MDA-MB-435): 2380 nM
- CC50 (MDA-MB-435): 6050 nM
- GI50 (UACC-62 [4]): 1010 nM
- TGI (UACC-62 [4]): 2370 nM
- CC50 (UACC-62 [4]): 5550 nM
- GI50 (ACHN): 1150 nM
- TGI (ACHN): 2380 nM
- CC50 (ACHN): 4920 nM
- GI50 (MDA-MB-231): 304 nM
- LC50 (concentration killing 50% of cells) (MDA-MB-231): 4060 nM
- TGI (MDA-MB-231): 1420 nM
- GI50 [5]: 938 nM
- TGI [5]: 3490 nM
- CC50 [5]: > 100000 nM
- growth at 0.01 µM (MOLT-4): 107%
